Measurements taken from ChEMBL document CHEMBL1123346, “Pyrimidinones. 3. N-substituted 6-phenylpyrimidinones and pyrimidinediones with diuretic/hypotensive and antiinflammatory activity” (J Med Chem, 1986).
Active and inactive are the calls of the source.

Assays:
Rattus norvegicus [1] = assay: Compound was tested for urinary volume excretion in conscious rat at the dose of 100 mg/kg expressed as urinary excretion in treated rats/urinary excretion in control rats; type: ADME, organism-based, Urine; parameters: dose 100 mg/kg; details: in vivo
In short: (§1)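 Male rats (~160 g) fasted 24 h, water withheld 1.5 h; oral gavage of compound (0.3-100 mg/kg) in 25 mL/kg saline with 0.5% carboxymethylcellulose; 5 h urine collection in metabolism cages. Urine volume, Na+ and K+ (flame photometry) expressed as treated/control excretion ratio.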

[2] = Sodium salt excretion in conscious rat at the dose of 1.0 mg/kg expressed as urinary excretion in treated rats/urinary excretion in control rats; type: ADME, organism-based, Urine; parameters: dose 1 mg/kg; details: in vivo; in short: as §1
[3] = Potassium salt excretion in conscious rat at the dose of 1.0 mg/kg expressed as urinary excretion in treated rats/urinary excretion in control rats; type: ADME, organism-based, Urine; parameters: dose 1 mg/kg; details: in vivo; in short: as §1
Rattus norvegicus [4] = assay: Compound was tested for urinary volume excretion in conscious rat at the dose of 10 mg/kg expressed as urinary excretion in treated rats/urinary excretion in control rats; type: ADME, organism-based, Urine; parameters: dose 10 mg/kg; details: in vivo; in short: as §1
[5] = Sodium salt excretion in conscious rat at the dose of 100 mg/kg expressed as urinary excretion in treated rats/urinary excretion in control rats; type: ADME, organism-based, Urine; parameters: dose 100 mg/kg; details: in vivo; in short: as §1
[6] = Sodium salt excretion in conscious rat at the dose of 10 mg/kg expressed as urinary excretion in treated rats/urinary excretion in control rats; type: ADME, organism-based, Urine; parameters: dose 10 mg/kg; details: in vivo; in short: as §1
[7] = Potassium salt excretion in conscious rat at the dose of 10 mg/kg expressed as urinary excretion in treated rats/urinary excretion in control rats; type: ADME, organism-based, Urine; parameters: dose 10 mg/kg; details: in vivo; in short: as §1
[8] = Potassium salt excretion in conscious rat at the dose of 30 mg/kg expressed as urinary excretion in treated rats/urinary excretion in control rats; type: ADME, organism-based, Urine; parameters: dose 30 mg/kg; details: in vivo; in short: as §1
Rattus norvegicus [9] = assay: Compound was tested for urinary volume excretion in conscious rat at the dose of 1.0 mg/kg expressed as urinary excretion in treated rats/urinary excretion in control rats; type: ADME, organism-based, Urine; parameters: dose 1 mg/kg; details: in vivo; in short: as §1
Rattus norvegicus [10] = assay: Compound was tested for urinary volume excretion in conscious rat at the dose of 30 mg/kg expressed as urinary excretion in treated rats/urinary excretion in control rats; type: ADME, organism-based, Urine; parameters: dose 30 mg/kg; details: in vivo; in short: as §1
Rattus norvegicus [11] = assay: Blood pressure change in rats after oral administration of 50 mg/kg dose after 4 hours; type: functional
In short: (§2)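 Restrained female Sprague–Dawley rats with indwelling aortic cannulas exteriorized at the nape; direct arterial pressure via transducer, mean pressure by electrical integration of phasic pressure. Readings before and 4 and 24 h after oral dosing (carboxymethylcellulose suspension, 10 mL/kg). Value is change in mean arterial pressure, averaged over two animals.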

[12] = Potassium salt excretion in conscious rat at the dose of 100 mg/kg expressed as urinary excretion in treated rats/urinary excretion in control rats; type: ADME, organism-based, Urine; parameters: dose 100 mg/kg; details: in vivo; in short: as §1
Rattus norvegicus [13] = species on record: Rattus norvegicus; assay: Diuretic activity in rats; type: functional, Urine
In short: (§3)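 Male rats (~160 g) fasted 24 h, water withheld 1.5 h, both withheld during test. Gavage 25 mL/kg 0.9% saline with 0.5% carboxymethylcellulose containing compound at 40 mg/kg; urine collected 5 h in metabolism cages. Two-stage test, T/C urine volume per stage; active if product of stage T/Cs ≥3.34.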

Rattus norvegicus [14] = assay: Compound was tested for urinary volume excretion in conscious rat at the dose of 0.3 mg/kg expressed as urinary excretion in treated rats/urinary excretion in control rats; type: ADME, organism-based, Urine; parameters: dose 0.3 mg/kg; details: in vivo; in short: as §1
[15] = Potassium salt excretion in conscious rat at the dose of 3.0 mg/kg expressed as urinary excretion in treated rats/urinary excretion in control rats; type: ADME, organism-based, Urine; parameters: dose 3 mg/kg; details: in vivo; in short: as §1
[16] = Potassium salt excretion in conscious rat at the dose of 0.3 mg/kg expressed as urinary excretion in treated rats/urinary excretion in control rats; type: ADME, organism-based, Urine; parameters: dose 0.3 mg/kg; details: in vivo; in short: as §1
[17] = Sodium salt excretion in conscious rat at the dose of 0.3 mg/kg expressed as urinary excretion in treated rats/urinary excretion in control rats; type: ADME, organism-based, Urine; parameters: dose 0.3 mg/kg; details: in vivo; in short: as §1
[18] = Sodium salt excretion in conscious rat at the dose of 3.0 mg/kg expressed as urinary excretion in treated rats/urinary excretion in control rats; type: ADME, organism-based, Urine; parameters: dose 3 mg/kg; details: in vivo; in short: as §1
Rattus norvegicus [19] = assay: Blood pressure change in rats after oral administration of 50 mg/kg dose after 24 hours; type: functional; in short: as §2
Rattus norvegicus [20] = assay: Compound was tested for urinary volume excretion in conscious rat at the dose of 3.0 mg/kg expressed as urinary excretion in treated rats/urinary excretion in control rats; type: ADME, organism-based, Urine; parameters: dose 3 mg/kg; details: in vivo; in short: as §1
[21] = Sodium salt excretion in conscious rat at the dose of 30 mg/kg expressed as urinary excretion in treated rats/urinary excretion in control rats; type: ADME, organism-based, Urine; parameters: dose 30 mg/kg; details: in vivo; in short: as §1
Rattus norvegicus [22] = assay: Compound was tested for blood pressure change in rats after oral administration of 50 mg/kg dose after 4 hours; type: functional; in short: as §2
Rattus norvegicus [23] = assay: Compound was tested for blood pressure change in rats after oral administration of 50 mg/kg dose after 24 hours; type: functional; in short: as §2
Rattus norvegicus [24] = species on record: Rattus norvegicus; assay: Compound was tested for diuretic activity in rats; I=Inactive; type: functional, organism-based; details: Urine; in short: as §3
Rattus norvegicus [25] = assay: Compound was tested for inhibition of RPAR administered perorally at 25 mg/kg dose; I=Inactive; type: functional, organism-based; parameters: dose 25 mg/kg
In short: (§4)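 Male Wistar rats (180-200 g), 5-10/group, dosed orally (water with Tween-80 suspension) 1 h before iv sensitization with 1 mg bovine serum albumin; 24-h fasted. 60 min later subplantar challenge with 200 µg anti-BSA in left hindpaw. Paw swelling by mercury displacement plethysmography at 2 h post-challenge.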

Rattus norvegicus [26] = assay: Inhibition of RPAR administered perorally at 100 mg/kg dose; type: functional; details: route oral; in short: as §4
Rattus norvegicus [27] = assay: Inhibition of RPAR administered perorally at 50 mg/kg dose; type: functional; details: route oral; in short: as §4
Rattus norvegicus [28] = assay: Inhibition of RPAR administered perorally at 25 mg/kg dose; type: functional; details: route oral; in short: as §4

For `NS(=O)(=O)c1cc(C(=O)O)c(NCc2ccco2)cc1Cl` [FUROSEMIDE], the Urinary volume (Rattus norvegicus [1]) was 7.2, the “Na+ excretion” value [2] was 1.1 and the “K+ excretion” value [3] was 1. The Urinary volume (Rattus norvegicus [4]) was 2.2, the “Na+ excretion” value [5] was 4.5 and the “Na+ excretion” value [6] was 1.5. For the same compound, the “K+ excretion” value [7] was 1.6, the “K+ excretion” value [8] was 2.2 and the Urinary volume (Rattus norvegicus [9]) was 1.2. For the same compound, the Urinary volume (Rattus norvegicus [10]) was 4.7, the MABP change (Rattus norvegicus [11]) was 1 mmHg and the “K+ excretion” value [12] was 3.2. For the same compound, the Diuretic activity (Rattus norvegicus [13]) was 31.25, the Urinary volume (Rattus norvegicus [14]) was 1.1 and the “K+ excretion” value [15] was 1.3. For the same compound, the “K+ excretion” value [16] was 1, the “Na+ excretion” value [17] was 1.1 and the “Na+ excretion” value [18] was 1.1. For the same compound, the MABP change (Rattus norvegicus [19]) was -3 mmHg, the Urinary volume (Rattus norvegicus [20]) was 1.3 and the “Na+ excretion” value [21] was 3.1.

In the case of `Cn1c(=O)[nH]c(-c2ccccc2)c(I)c1=O`, the MABP change (Rattus norvegicus [11]) is reported as 1 mmHg and the MABP change (Rattus norvegicus [19]) is reported as 4 mmHg.

For `N=C(N)NCCN1CCCCCCC1` [GUANETHIDINE], the MABP change (Rattus norvegicus [11]) was -16 mmHg and the MABP change (Rattus norvegicus [19]) was 9 mmHg.

For `NS(=O)(=O)c1cc2c(cc1Cl)NCNS2(=O)=O` [HYDROCHLOROTHIAZIDE], the MABP change (Rattus norvegicus [22]) was 0 mmHg, the Urinary volume (Rattus norvegicus [1]) was 2.7 and the “Na+ excretion” value [2] was 2. For the same compound, the “K+ excretion” value [3] was 1.6, the Urinary volume (Rattus norvegicus [4]) was 2.4 and the “Na+ excretion” value [5] was 2.5. For the same compound, the “Na+ excretion” value [6] was 2.4, the “K+ excretion” value [7] was 1.5 and the “K+ excretion” value [8] was 1.5. For the same compound, the Urinary volume (Rattus norvegicus [9]) was 2.3, the Urinary volume (Rattus norvegicus [10]) was 2.6 and the “K+ excretion” value [12] was 1.7. The Diuretic activity (Rattus norvegicus [13]) was 7.18, the Urinary volume (Rattus norvegicus [14]) was 1.9 and the “K+ excretion” value [15] was 1.6. The “K+ excretion” value [16] was 1.2, the “Na+ excretion” value [17] was 1.7 and the “Na+ excretion” value [18] was 2.1. For the same compound, the MABP change (Rattus norvegicus [23]) was 2 mmHg, the Urinary volume (Rattus norvegicus [20]) was 2.2 and the “Na+ excretion” value [21] was 2.4.

In the case of `Nc1nc(O)cc(-c2ccccc2)n1`, the Diuretic activity (Rattus norvegicus [24]) is reported as “inactive” and the inhibition (Rattus norvegicus [25]) is reported as “inactive”.

`CN(C)c1nc(O)c(I)c(-c2ccccc2)n1` showed an MABP change (Rattus norvegicus [11]) of 1 mmHg and an MABP change (Rattus norvegicus [19]) of 2 mmHg.

Compound `N=C(N)Nc1nc(O)c(Br)c(-c2ccccc2)n1` has an MABP change (Rattus norvegicus [11]) of -2 mmHg and an MABP change (Rattus norvegicus [19]) of -1 mmHg.

`N=C(N)Nc1nc(O)c(I)c(-c2ccccc2)n1` showed an MABP change (Rattus norvegicus [11]) of -2 mmHg and an MABP change (Rattus norvegicus [19]) of 3 mmHg.

Work on `Nc1nc(=O)c(Br)c(-c2ccccc2)n1O` yielded an MABP change (Rattus norvegicus [11]) of 6 mmHg and an MABP change (Rattus norvegicus [19]) of -1 mmHg.

`Nc1nc(O)c(I)c(-c2ccccc2)n1` gave an MABP change (Rattus norvegicus [11]) of -7 mmHg, an inhibition in vivo at 100 mg/kg (Rattus norvegicus [26]) of 8% and an inhibition in vivo at 50 mg/kg (Rattus norvegicus [27]) of 3%. It also gave an MABP change (Rattus norvegicus [19]) of -12 mmHg.

`CNc1nc(O)c(Br)c(-c2ccccc2)n1` gave an inhibition in vivo at 25 mg/kg (Rattus norvegicus [28]) of 42%, an inhibition in vivo at 100 mg/kg (Rattus norvegicus [26]) of 82% and an inhibition in vivo at 50 mg/kg (Rattus norvegicus [27]) of 78%.

`CC(=O)Nc1nc(O)c(Br)c(-c2ccccc2)n1` showed an MABP change (Rattus norvegicus [11]) of 4 mmHg and an MABP change (Rattus norvegicus [19]) of 1 mmHg.

For `Cn1c(N)nc(-c2ccccc2)c(I)c1=O`, the Urinary volume (Rattus norvegicus [1]) was 2, the “Na+ excretion” value [2] was 1.2 and the “K+ excretion” value [3] was 1.1. For the same compound, the Urinary volume (Rattus norvegicus [4]) was 2.2, the “Na+ excretion” value [5] was 2.7 and the “Na+ excretion” value [6] was 1.9. The “K+ excretion” value [7] was 1.4, the “K+ excretion” value [8] was 2.1 and the Urinary volume (Rattus norvegicus [9]) was 1.4. It also gave a Urinary volume (Rattus norvegicus [10]) of 2.7, an inhibition in vivo at 25 mg/kg (Rattus norvegicus [28]) of 18% and an MABP change (Rattus norvegicus [11]) of -6 mmHg. For the same compound, the inhibition in vivo at 100 mg/kg (Rattus norvegicus [26]) was 79%, the “K+ excretion” value [12] was 1.6 and the Diuretic activity (Rattus norvegicus [13]) was 4.46. For the same compound, the Urinary volume (Rattus norvegicus [14]) was 1.3, the “K+ excretion” value [15] was 1.2 and the “K+ excretion” value [16] was 1.1. For the same compound, the “Na+ excretion” value [17] was 1.1, the inhibition in vivo at 50 mg/kg (Rattus norvegicus [27]) was 30% and the “Na+ excretion” value [18] was 1.6. For the same compound, the MABP change (Rattus norvegicus [19]) was -13 mmHg, the Urinary volume (Rattus norvegicus [20]) was 1.6 and the “Na+ excretion” value [21] was 2.4.
